Consider 15 compounds from publication PMC12554292 (Drug Design, Development and Therapy, 2025).

Data set [1] has as its system Huh-7 cells. The data set can be described thus: CCK-8 cell viability and IC50 measurement, Huh-7. As to conditions: read-out: IC50 Huh-7. The format is cell-based, human. Summed up: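 Huh-7 cells (ATCC) in DMEM or RPMI 1640 with 10% FBS, 37°C, 5% CO2; seeded 3 × 10^3 cells/well and left to adhere overnight. […] CCK-8 added for 1 h, A450 read. Viability as % of control; IC50 from inhibition by nonlinear regression. n > 5; mean ± SE.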

Data set [2] has as its system Huh-7 cells. The data set can be described thus: RT-PCR gene expression analysis. The format is cell-based, human. As to conditions: 10 μM, 72 h. The essentials: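 Huh-7 cells in 12-well plates were treated with 10 μM test compound for 72 h. Total RNA was extracted with TRIzol, and gene expression was measured by SYBR Green real-time PCR using specific primer pairs.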

Data set [3] relates to Huh-7 cells. The data set can be described thus: Live and dead cell staining. The format is cell-based, human. Conditions: 5, 10, 20 μM, 24h. Summed up:
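Huh-7 cells seeded at 3 × 10^3 cells/well and incubated overnight. Treated with test compound at 0, 5, 10 or 20 μM for 24 h, then stained with Calcein-AM and PI for 1 h in the dark and imaged by fluorescence confocal microscopy. 5–6 replicates per group.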

The test system of data set [4] is Huh-7 cells. The data set can be described thus: Autophagy staining assay. The format is cell-based, human. As to conditions: 5, 10, 20 μM, 24 h, MDC probe. The essentials:
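Huh-7 cells were seeded at 3 × 10^3 cells/well and exposed to 0, 5, 10 or 20 μM test compound for 24 h. Medium was removed, and cells were stained with monodansylcadaverine for 1 h in the dark at 37°C, then imaged by confocal microscopy. Replicates: 5–6 per group.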

The subject of data set [5] is Huh-7 cells. The data set can be described thus: DNA damage staining. It counts as cell-based, human. Conditions: 5, 10, 20 μM, 24h. Summed up:
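Huh-7 cells seeded at 3 × 10^3 cells/well and exposed to test compound at 0, 5, 10 or 20 μM for 24 h. Stained with a DNA damage detection kit (nuclei blue, DNA-damaged cells green), then imaged by fluorescence microscopy. 5–6 replicates per group.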

The subject of the next data set is Female KM mice. The data set can be described thus: Acute oral toxicity test. The format is in vivo. As to conditions: 500 mg/kg, intragastric administration. The essentials:
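Female Kunming mice (SPF, 8 weeks), acclimated 7 days with free water on a 12 h light/dark cycle; 6 per group. Test compound at 500 mg/kg given intragastrically in 5% DMSO + 40% PEG300 + 1% Tween 80 + 54% saline; controls received an equal volume of vehicle. Body weight and appearance were followed for 14 days. Heart, liver, spleen, lungs and kidneys were then weighed for organ coefficients and examined by H&E histology.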

In data set [6] the test system is Huh-7 cells. The data set can be described thus: Apoptosis assay. The format is cell-based, human. Conditions: 5, 10, 20 μM, 72h.
For data set [7], the system named is Huh-7 cells. The data set can be described thus: Western blot protein expression analysis. The format is cell-based, human. Conditions: 10 μM, 72 h. Summed up:
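Huh-7 cells in 12-well plates were treated with 10 μM test compound for 72 h. Whole-cell protein was extracted in RIPA buffer with protease/phosphatase inhibitors and immunoblotted for γH2AX, caspase-3, caspase-9, PARP, cyclin D, cyclin E, LC3 and β-actin. Six replicates per group; mean ± SEM, two-tailed t-test.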

For data set [8], the target named is MET receptor tyrosine kinase (RTK). As to conditions: read-out: IC50 MET receptor tyrosine kinase; cited from earlier work.
The next data set deals with ABHD6. Conditions: cited from earlier work.

Where two headings read alike, the source gives them in different places.

For `O=C(Nc1ccc(Cl)cc1)Nc1cccc(-c2cn(Cc3ccc(Br)cc3)nn2)c1` [Compound 3c, 1-(3-(1-(4-Bromobenzyl)-1H-1,2,3-Triazol-4-Yl)phenyl)-3-(4-Chlorophenyl)urea], the concentration for half-maximal inhibition (IC50) with Huh-7 cells [1] (Homo sapiens, Huh-7, 72 h) came to 10.2 ± 1.32 µM. For the same compound, in the data set with Huh-7 cells [2], the “expression of Keap1 (mRNA)” value is listed as “upregulated”; the “expression of oxidative stress genes Nrf2, Gpx4, TNFa (mRNA)” value was “no significant changes”; the “expressions of p53, p21, H2AX, Bcl2, caspase6, caspase7, ATG5 and ATG7 (mRNA)” value is “did not influence”. The “Dead and living cells staining” value in the data set on Huh-7 cells [3] is reported as “dead cells were increased significantly in a dose-dependent manner”. Also, the “autophagosome in tumor cells” value in the data set with Huh-7 cells [4] is on record as “increased dramatically”. In addition, in the data set on Huh-7 cells [5], the DNA damage entry is listed as “significantly stimulated DNA damage in a concentration-dependent manner”. Further, the mortality result in the data set with Female KM mice (14-day observation, female KM mice) was “no mortality”. Besides, the “body weight vs vehicle control group” value with Female KM mice (14 days, all time points) is listed as “no statistically significant differences”. In addition, the “organ coefficient and histopathological assessments of major organs” value with Female KM mice (cardiac, hepatic, splenic, pulmonary, renal tissues) is “no detectable toxicological alterations”. The apoptotic cells result with Huh-7 cells [6] is given as “dose-dependent increases in apoptotic cells”.

For `O=C(Nc1cccc(-c2cn(Cc3ccc(Br)cc3)nn2)c1)Nc1ccccc1Br` [Compound 3e, 1-(3-(1-(4-Bromobenzyl)-1H-1,2,3-Triazol-4-Yl)phenyl)-3-(2-Bromophenyl)urea], the half-inhibitory concentration (IC50) in the data set on Huh-7 cells [1] (Homo sapiens, Huh-7, 72 h) was determined as 12.2 ± 1.31 µM. In the data set with Huh-7 cells [2], the “DNA damaged genes and autophagy genes (mRNA)” value is reported as “not changed”; the “expression of Bcl2 (mRNA)” value was “increased largely”; the “expression of Gpx4 and TNFa (mRNA)” value is on record as “also increased”. Besides, the “Dead and living cells staining” value in the data set with Huh-7 cells [3] is on record as “dead cells were increased significantly in a dose-dependent manner”. The “autophagosome in tumor cells” value in the data set on Huh-7 cells [4] is given as “increased dramatically”. In the data set with Huh-7 cells [5], the DNA damage entry is recorded as “significantly stimulated DNA damage in a concentration-dependent manner”. For the same compound, in the data set on Huh-7 cells [7], the H2AX protein expression entry is recorded as “significantly increased”. In addition, in the data set on Huh-7 cells [6], the apoptotic cells result is “dose-dependent increases in apoptotic cells”.

`O=c1[nH]cc(F)c(=O)[nH]1` [Compound 5-FU, reference compound]: the IC50 with Huh-7 cells [1] (72-hour exposure, CCK-8) was found to be 39 ± 0.56 µM.

Turning to `O=C(Nc1ccc(Cl)cc1)Nc1ccc(-c2cn(Cc3ccc(Cl)cc3)nn2)cc1` [Compound 5a, 1-(4-(1-(4-Chlorobenzyl)-1H-1,2,3-Triazol-4-Yl)phenyl)-3-(4-Chlorophenyl)urea], the IC50 in the data set on Huh-7 cells [1] (Homo sapiens, Huh-7, 72 h) is more than 50 µM.

On to `O=C(Nc1ccc(Cl)cc1)Nc1ccc(-c2cn(Cc3cccc(Cl)c3)nn2)cc1` [Compound 5b, 1-(4-(1-(3-Chlorobenzyl)-1H-1,2,3-Triazol-4-Yl)phenyl)-3-(4-Chlorophenyl)urea], for which the half-maximal inhibitory concentration (IC50) with Huh-7 cells [1] (Homo sapiens, Huh-7, 72 h) is more than 50 µM.

With `O=C(Nc1ccc(Cl)cc1)Nc1ccc(-c2cn(Cc3ccc(Br)cc3)nn2)cc1` [Compound 5c, 1-(4-(1-(4-Bromobenzyl)-1H-1,2,3-Triazol-4-Yl)phenyl)-3-(4-Chlorophenyl)urea], the IC50 in the data set with Huh-7 cells [1] (Homo sapiens, Huh-7, 72 h) was more than 50 µM.

As to `O=C(Nc1ccc(-c2cn(Cc3ccc(Cl)cc3)nn2)cc1)Nc1ccccc1Br` [Compound 5d, 1-(2-Bromophenyl)-3-(4-(1-(4-Chlorobenzyl)-1H-1,2,3-Triazol-4-Yl)phenyl)urea], the IC50 in the data set on Huh-7 cells [1] (Homo sapiens, Huh-7, 72 h) is more than 50 µM.

For the compound `O=C(Nc1ccc(-c2cn(Cc3ccc(Br)cc3)nn2)cc1)Nc1ccccc1Br` [Compound 5e, 1-(4-(1-(4-Bromobenzyl)-1H-1,2,3-Triazol-4-Yl)phenyl)-3-(2-Bromophenyl)urea], the half-maximal inhibitory concentration (IC50) in the data set on Huh-7 cells [1] (Homo sapiens, Huh-7, 72 h) is more than 50 µM.

For `O=C(NCc1cn(Cc2ccc(Cl)cc2)nn1)Nc1ccc(Cl)cc1` [Compound 7a, 1-((1-(4-Chlorobenzyl)-1H-1,2,3-Triazol-4-Yl)methyl)-3-(4-Chlorophenyl)urea], the IC50 with Huh-7 cells [1] (Homo sapiens, Huh-7, 72 h) was more than 50 µM.

`O=C(NCc1cn(Cc2cccc(Cl)c2)nn1)Nc1ccc(Cl)cc1` [Compound 7b, 1-((1-(3-Chlorobenzyl)-1H-1,2,3-Triazol-4-Yl)methyl)-3-(4-Chlorophenyl)urea]: the concentration for half-maximal inhibition (IC50) in the data set with Huh-7 cells [1] (Homo sapiens, Huh-7, 72 h) is more than 50 µM.

Consider `O=C(NCc1cn(Cc2ccc(Br)cc2)nn1)Nc1ccc(Cl)cc1` [Compound 7c, 1-((1-(4-Bromobenzyl)-1H-1,2,3-Triazol-4-Yl)methyl)-3-(4-Chlorophenyl)urea], for which, in the data set with Huh-7 cells [1] (Homo sapiens, Huh-7, 72 h), the IC50 is more than 50 µM.

With `O=C(NCc1cn(Cc2ccc(Cl)cc2)nn1)Nc1ccccc1Br` [Compound 7d, 1-(2-Bromophenyl)-3-((1-(4-Chlorobenzyl)-1H-1,2,3-Triazol-4-Yl)methyl)urea], the IC50 in the data set on Huh-7 cells [1] (Homo sapiens, Huh-7, 72 h) is more than 50 µM.

Consider `O=C(NCc1cn(Cc2ccc(Br)cc2)nn1)Nc1ccccc1Br` [Compound 7e, 1-((1-(4-Bromobenzyl)-1H-1,2,3-Triazol-4-Yl)methyl)-3-(2-Bromophenyl)urea], for which the IC50 in the data set on Huh-7 cells [1] (Homo sapiens, Huh-7, 72 h) was more than 50 µM.

Consider `O=C(NCCN1CCOCC1)Nc1nc2ccc(Sc3nnc4ccc(-c5ccc(F)cc5)nn34)cc2s1` [II], for which the IC50 in [8] is 0.0042 µM.

For `O=C(c1cccc(-c2ccc(-c3cn(C(=O)N4CCCCC4c4ccccc4)nn3)cc2)c1)N1CCCCC1` (stereo not drawn) [KT185], the in vivo selectivity result with ABHD6 is “exceptional in vivo selectivity”.
